Measurements taken from PubChem BioAssay.
Activity calls are given as the source filed them.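 Rule for the calls, unless noted: active = NADPH fluorescence slope more negative than the mean of all samples by about 3 SD, 99.7% confidence; inactive = the rest.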

Key:
[1] = inhibitors of TNFa-induced NFkB p65 translocation, primary screen, imaging, HUVEC, MLSMR starter and 10KST1 sets (AID 438;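 active = inhibition above 20% together with a positive visual image hit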;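 note: compound added about 3h40 before a 20 min TNFalpha stimulation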;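 for inhibition: signal is the nuclear over cytoplasmic p65 intensity ratio per well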); conditions: HUVEC TNFa-induced p65 nuclear translocation; cell count: measured here: nuclei count (cytotoxicity indicator), at 2.08 µM; inhibition: at 2 µM, stronger effect = higher value, 0% TNFa-plus-vehicle, 100% no-TNFa wells
[2] = inhibitors of mutant huntingtin aggregation, primary screen, imaging, exon1htt(103Q)mCFP cells, high-content imaging (AID 483;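 active = visual image review flags a hit and inhibition of aggregation exceeds 20%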;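 note: compound exposure lasted 3 days before fixation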;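 for nuclei count: percent of the per-plate median nuclei count of sample wells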); conditions: exon1htt(103Q)mCFP cell line, aggregate imaging, at 2 µM; inhibition of aggregation: stronger effect = higher value; nuclei count: measured here: cell count, toxicity
[3] = inhibitors of E-selectin induction by TNFa, primary screen, imaging, HUVEC, immunofluorescence, MLSMR starter and 10KST1 sets (AID 487;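 active = visually confirmed hit in the image check and inhibition above 20%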;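 for inhibition: signal is fraction of cell area covered by stained E-selectin grains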;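 for nuclei count: 100% = median nuclei count of all wells on the same plate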); conditions: HUVEC TNFalpha-induced E-selectin immunofluorescence imaging, at 2 µM; inhibition: stronger effect = higher value; nuclei count: measured here: cell number, toxicity
[4] = molecular target: Voltage-gated potassium channel subunit beta-2 (Rattus norvegicus) (UniProt P62483); test: KvBeta enzyme negative modulators, primary screen, biochemical, NADPH fluorescence (AID 622;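 active = fluorescence slope higher than the sample average by over 3 SD, cut at about -0.22 in these data, passing the limit was not always enough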;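 note: slope of raw intensity against log time taken from 70 to 1610 s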); conditions: recombinant KvBeta, 4-cyanobenzaldehyde reduction, at 10 µM, stronger effect = higher value
[5] = molecular target: Voltage-gated potassium channel subunit beta-2 (Rattus norvegicus) (UniProt P62483); test: KvBeta positive modulators, primary screen, biochemical, NADPH fluorescence (AID 623); conditions: Recombinant KvBeta, NADPH fluorescence decrease slope, 10 min; at 10 µM; stronger effect = lower value;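 note: fluorescence intensity change per second fitted from 20 to 320 s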
[6] = molecular target: Muscarinic acetylcholine receptor M4 (Homo sapiens) (UniProt P08173); test: compounds altering M4/GIRK thallium flux, either direction, primary screen, M4 allosteric agonist project, cell-based, HEK293 M4/GIRK, BTC-AM (AID 625;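 active = fluorescence slope after compound addition differing from the mean of all tested samples at 99.7% confidence, mostly higher but some lower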;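 note: thallium influx through GIRK channels coupled to M4 in HEK293 cells with BTC-AM dye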); conditions: at 10 µM, actives lie on both sides
In short: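 System: HEK293 cells with M4 receptor and GIRK channels | Incubation: Cells overnight at 37 °C, BTC-AM loading 1 h, reads 2 min total | Technique: Kinetic BTC-AM fluorescence sampled at 1 Hz, 10 s pre-addition baseline | Measure: Post-addition slope, 15–24 s, of baseline-normalized fluorescence | Control set: Carbachol positive, DMSO negative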

[7] = inhibitors of Sendai virus-induced IRF3 signaling, primary screen, TLR/RLR signaling modifier project, cell-based, Sendai virus stimulus, luciferase, 10K MLSCN set (AID 602276;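 active = inhibition at or above 50% at 10 µM; inactive = inhibition below 50%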;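 note: firefly luciferase from ISG56 promoter only with Renilla not read in this screen; 0% = Sendai virus plus DMSO and 100% = medium plus DMSO without virus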); conditions: HEK293 RL24 IRF3 luciferase reporter, at 10 µM, stronger effect = higher value
[8] = inhibitors of poly I:C-induced TLR3 signaling, primary screen, cell-based, poly I:C stimulus, luciferase, 10K MLSCN set (AID 602277;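 active = inhibition of the reporter signal at or above 50%; inactive = inhibition below 50%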); conditions: HEK293-TLR3 RL24 IRF3 luciferase reporter, at 10 µM, stronger effect = higher value

Chain of Voltage-gated potassium channel subunit beta-2 (Rattus norvegicus) (P62483 whole entry, looked up): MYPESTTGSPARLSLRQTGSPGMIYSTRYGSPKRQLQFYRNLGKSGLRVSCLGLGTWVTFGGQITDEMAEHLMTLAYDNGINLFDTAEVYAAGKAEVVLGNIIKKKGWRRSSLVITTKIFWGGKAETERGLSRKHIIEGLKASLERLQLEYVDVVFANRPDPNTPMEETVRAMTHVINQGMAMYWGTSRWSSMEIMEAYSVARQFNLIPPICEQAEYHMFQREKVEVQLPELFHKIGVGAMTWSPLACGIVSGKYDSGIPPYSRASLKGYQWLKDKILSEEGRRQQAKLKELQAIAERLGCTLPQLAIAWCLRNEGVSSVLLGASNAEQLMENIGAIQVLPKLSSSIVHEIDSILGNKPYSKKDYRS
Chain of Muscarinic acetylcholine receptor M4 (Homo sapiens) (P08173 whole entry, looked up): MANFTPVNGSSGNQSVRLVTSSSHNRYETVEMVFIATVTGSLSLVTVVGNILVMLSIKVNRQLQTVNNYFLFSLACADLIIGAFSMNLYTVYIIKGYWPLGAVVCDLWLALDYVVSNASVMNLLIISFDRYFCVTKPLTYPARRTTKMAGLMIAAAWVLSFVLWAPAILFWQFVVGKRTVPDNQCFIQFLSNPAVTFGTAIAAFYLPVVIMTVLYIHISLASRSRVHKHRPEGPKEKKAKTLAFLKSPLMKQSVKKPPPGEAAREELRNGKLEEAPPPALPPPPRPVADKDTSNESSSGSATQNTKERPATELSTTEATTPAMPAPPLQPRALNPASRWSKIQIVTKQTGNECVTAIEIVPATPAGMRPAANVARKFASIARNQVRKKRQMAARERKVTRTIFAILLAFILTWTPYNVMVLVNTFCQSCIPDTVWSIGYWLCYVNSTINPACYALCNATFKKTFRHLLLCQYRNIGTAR

Row | Structure (SMILES) | cell count [1] | inhibition [1] | inhibition of aggregation [2] | nuclei count [2] [%] | inhibition [3] | nuclei count [3] [%] | fluorescence slope [4] | NADPH fluorescence slope [5] | fluorescence slope [6] | inhibition [7] | inhibition [8]
1 | COc1ccc(N2CCN(C(=O)CN3C(=O)C4CC=CCC4C3=O)CC2)cc1 (stereo unspecified) | 693 | 9.7% (inactive) | 11% (inactive) | 108 | 55.9% (inactive) | 90.3 | -0.575 (inactive) | 3.5e-05 (inactive) | 0.00533 (inactive) | -11% (inactive) | -14.6% (inactive)
2 | Cc1nn(-c2ccc(F)cc2)c2sc(C(=O)OCC(=O)N3CCC(C)CC3)cc12 | 359 | -4.2% (inactive) | -8.8% (inactive) | 95.7 | 0.8% (inactive) | 106 | -0.514 (inactive) | -3.9e-05 (inactive) | 0.00495 (inactive) | -2.34% (inactive) | -1.01% (inactive)
3 | COc1ccc(-c2cc3nc(C)c(CCC(=O)NCc4ccco4)c(C)n3n2)c(OC)c1 | 393 | 4.9% (inactive) | -18.2% (inactive) | 105 | -25% (inactive) | 83.7 | -0.443 (inactive) | -0.00019 (inactive) | 0.00532 (inactive) | 12.2% (inactive) | 11.7% (inactive)
4 | CC1(C)Cc2noc(N)c2C(C)(C)N1OC(=O)c1cccs1 | 379 | 0% (inactive) | 5.5% (inactive) | 110 | -80.4% (inactive) | 129 | -0.46 (inactive) | 1.8e-05 (inactive) | 0.00603 (inactive) | 4.03% (inactive) | 12.6% (inactive)
5 | CC1C(c2ccccc2)N(C)CCC12NC(=O)NC2=O (stereo unspecified) | 315 | -0.8% (inactive) | -12.3% (inactive) | 108 | -43% (inactive) | 135 | -0.397 (inactive) | 6.4e-05 (inactive) | 0.00604 (inactive) | -0.144% (inactive) | 3.49% (inactive)
6 | Cc1cc(=O)n2[nH]c(COc3ccccc3)nc2n1 | 203 | -7.9% (inactive) | 31.3% (inactive) | 101 | -85.5% (inactive) | 91.6 | -0.531 (inactive) | -4.3e-05 (inactive) | 0.00471 (inactive) | 6.61% (inactive) | 14.8% (inactive)
7 | CCOC(=O)N1CCC(N(C(=O)Nc2ccc(Cl)c(Cl)c2)C(C)CC)CC1 (stereo unspecified) | 346 | -3.2% (inactive) | 4.4% (inactive) | 120 | -44% (inactive) | 118 | -0.489 (inactive) | -7.4e-06 (inactive) | 0.00507 (inactive) | 8.19% (inactive) | -18.2% (inactive)
8 | CCOc1ccccc1N1CCN(c2nc(N)c(C#N)c(CC#N)c2C#N)CC1 | 687 | -1.7% (inactive) | -18.6% (inactive) | 88.7 | -68.9% (inactive) | 105 | -0.592 (inactive) | -1e-05 (inactive) | 0.00416 (inactive) | 20.4% (inactive) | 17.9% (inactive)
9 | Cc1nnc(SCC(=O)NC(C)(C)C)n1CCc1ccccc1 | 677 | 2.8% (inactive) | -3.9% (inactive) | 109 | -20.1% (inactive) | 135 | -0.512 (inactive) | -4.5e-05 (inactive) | 0.00442 (inactive) | 11.7% (inactive) | 8.89% (inactive)
10 | O=C1NCCCc2c1no[n+]2[O-] | 381 | 5.3% (inactive) | 19.4% (inactive) | 54.8 | -31.3% (inactive) | 107 | -0.584 (inactive) | -6.4e-06 (inactive) | 0.00512 (inactive) | -17.2% (inactive) | 6.4% (inactive)
11 | CNC(=O)Nc1cccc(C(F)(F)F)c1 | 299 | -3.3% (inactive) | -31% (inactive) | 97.6 | -46.4% (inactive) | 130 | -0.566 (inactive) | -5.5e-05 (inactive) | 0.00624 (inactive) | 0.0526% (inactive) | 4.51% (inactive)
12 | O=C(O)c1c[nH]c2ccc(S(=O)(=O)N3CCN(c4ccc(F)cc4)CC3)cc2c1=O | 423 | -1.1% (inactive) | 20.5% (inactive) | 87.5 | -183% (inactive) | 101 | -0.566 (inactive) | 2e-06 (inactive) | 0.00349 (inactive) | 1.85% (inactive) | 0.478% (inactive)
13 | O=C(NCCN1CCOCC1)c1csc2c1CCCC2 | 643 | -24.5% (inactive) | 22.6% (inactive) | 109 | -109% (inactive) | 116 | -0.257 (inactive) | -1.1e-05 (inactive) | 0.0063 (inactive) | 12.1% (inactive) | 2.09% (inactive)
14 | Cc1ccc(-c2csc3nnc(SCC(=O)NCc4ccco4)n23)cc1 | 656 | 5.2% (inactive) | -2.5% (inactive) | 101 | -76.9% (inactive) | 94.1 | -0.556 (inactive) | -2.1e-05 (inactive) | 0.00536 (inactive) | 17.2% (inactive) | 19.3% (inactive)
15 | COC(=O)c1cc(Oc2ccc(C(=O)OC)cc2N)cc(C(=O)OC)c1 | 278 | -12.5% (inactive) | 1% (inactive) | 106 | -19% (inactive) | 108 | -0.467 (inactive) | -0.000384 (inactive) | 0.00407 (inactive) | -3.38% (inactive) | 8.08% (inactive)
16 | CCCSC1=C(C#N)C(c2ccccc2OCC)CC(=O)N1 (stereo unspecified) | 443 | 0.5% (inactive) | 0.2% (inactive) | 111 | 9.8% (inactive) | 95 | -0.454 (inactive) | -2.4e-05 (inactive) | 0.00486 (inactive) | 17.2% (inactive) | 17.7% (inactive)
17 | CN1CCCN(C(=O)c2cc(=O)[nH]c3ccccc23)c2nc3ccccc3nc21 | 369 | -0.6% (inactive) | 5.4% (inactive) | 101 | -33% (inactive) | 117 | -0.394 (inactive) | -0.000122 (inactive) | 0.00653 (inactive) | 16.3% (inactive) | 34.1% (inactive)
18 | COc1ccc(N2CCN(C(c3cccc(OC)c3OC)c3nnnn3C3CCCC3)CC2)cc1 (stereo unspecified) | 709 | 20% (inactive) | -7.2% (inactive) | 96.3 | 36.9% (inactive) | 76.2 | -0.508 (inactive) | 9.8e-05 (inactive) | 0.00439 (inactive) | -1.29% (inactive) | 21.9% (inactive)
19 | CCn1nc(C(=O)OCC(=O)c2cc(C)n(Cc3cccs3)c2C)c2ccccc2c1=O | 381 | -2.1% (inactive) | 25.7% (inactive) | 90.2 | -97.8% (inactive) | 113 | -0.556 (inactive) | 0.000162 (inactive) | 0.00739 (inactive) | 19.8% (inactive) | 7.59% (inactive)
20 | COc1ccc(N2C(=O)CC(NC3CC3)C2=O)cc1 (stereo unspecified) | 416 | 9.4% (inactive) | 0.9% (inactive) | 108 | 7.7% (inactive) | 110 | -0.577 (inactive) | 1.5e-05 (inactive) | 0.00561 (inactive) | 16.4% (inactive) | 24% (inactive)
21 | COC(=O)c1nn(-c2ccc(-c3ccccc3)cc2)cc1O | 281 | 6% (inactive) | 14.9% (inactive) | 99.2 | 9.1% (inactive) | 111 | -0.493 (inactive) | -1.1e-05 (inactive) | 0.00465 (inactive) | 6.22% (inactive) | 7.64% (inactive)
22 | CC(=O)Nc1ccn(-c2ccccc2)n1 | 595 | 1.8% (inactive) | -0.5% (inactive) | 108 | -113% (inactive) | 136 | -0.584 (inactive) | -9.6e-06 (inactive) | 0.00818 (inactive) | -39.2% (inactive) | -34.3% (inactive)
23 | O=c1c2ccccc2c(C=Nc2ccc(Cl)cn2)c(O)n1-c1cc(Cl)ccc1N1CCOCC1 | 164 | 14.4% (inactive) | -6.2% (inactive) | 83.8 | -0.8% (inactive) | 90.3 | -0.551 (inactive) | -6e-05 (inactive) | 0.00995 (inactive) | 7.35% (inactive) | -5.13% (inactive)
24 | CCSc1nc(C)nc2c1oc1ccccc12 | 407 | 1.9% (inactive) | 2.4% (inactive) | 96.3 | -45.2% (inactive) | 106 | -0.423 (inactive) | -7.5e-05 (inactive) | 0.00861 (inactive) | -4.86% (inactive) | -3.79% (inactive)
25 | CC(=O)Nc1ccc(S(=O)(=O)N2CCN(Cc3ccncc3)CC2)cc1 | 679 | -5.8% (inactive) | -14% (inactive) | 123 | -26.1% (inactive) | 126 | -0.451 (inactive) | -3.2e-05 (inactive) | 0.00451 (inactive) | 18.9% (inactive) | 16.4% (inactive)
26 | COc1ccccc1-c1ccc(Nc2cccc(C(C)=O)c2)nn1 | 319 | -11.3% (inactive) | -0.2% (inactive) | 74.7 | 0.3% (inactive) | 103 | -0.576 (inactive) | -6e-05 (inactive) | 0.00562 (inactive) | 12.1% (inactive) | -36.2% (inactive)
